Results pooled from the literature.
Each line is one published result; the experiments were not run side by side.
PTGS2: Prostaglandin G/H synthase 2 (PTGS2, Homo sapiens, UniProt P35354)
Penicillin-binding protein 2X: Penicillin-binding protein 2X (Streptococcus pneumoniae R6, UniProt P59676)

C=CCOc1ccc(C(=O)/C=C/c2cccc(F)c2)c(OS(=O)(=O)c2ccc(F)cc2)c1I
IC50 (PTGS2; enzyme activity, inhibitor): 18.6 µM

CC(C)(C)CNCc1nc2ccccc2n1CCOc1ccccc1
Kd (Penicillin-binding protein 2X; binding, MST): 115 µM

CCCCC/C=C\C/C=C\C/C=C\C/C=C\CCCC(=O)OC(CO)CO
Ki (Fatty acid-binding protein 5-ANS (Mus musculus, UniProt Q05816); ligand displacement, fluorescence): 1 µM

CN1CC[C@@]2(C)c3cc(OC(=O)Nc4ccccc4)ccc3N(C)[C@@H]12
IC50 (Retinal dehydrogenase 2 (ALDH1A2, Homo sapiens, UniProt O94788); enzyme activity, inhibitor, fluorescence; 15 min, pH 7.5): < 10 µM

C=CCOc1ccc(C(=O)/C=C/c2ccc(OC)cc2)c(OS(=O)(=O)c2ccc(F)cc2)c1I
IC50 (PTGS2; enzyme activity, inhibitor): 28.9 µM

Fc1c(F)c(F)c(OCCn2c(CNCC34CC5CC(CC(C5)C3)C4)nc3ccccc32)c(F)c1F
Kd (Penicillin-binding protein 2X; binding, MST): 70 µM

Cn1c(=O)n(CCCCN2CCC3(CC2)OCc2ccccc23)c2ccccc21
Ki (Sigma non-opioid intracellular receptor 1 (SIGMAR1, Cavia porcellus, UniProt Q60492); ligand displacement, radioligand; cell membranes): 0.0141 µM

COc1cc2c(cc1OC)CN(CCc1ccc(NC(=O)c3cccc4c(=O)c5cccc(OC)c5[nH]c34)cc1)CC2
Ki (Alpha-1D adrenergic receptor (ADRA1D, Homo sapiens, UniProt P25100); cell-free assay): 0.144 µM

COc1ccc2cc3[n+](cc2c1OC)CCc1cc2c(cc1-3)OCO2
Kd (Zinc finger protein GLI1 (GLI1, Homo sapiens, UniProt P08151); binding, SPR): ~0.652 µM
